HNF4A DNA FP: change in binding of human HNF4 alpha to DNA. HNF4a-FITC DNA binding, fluorescence polarization, 1 h. activity change, % at 10 µM. actives 0.3% (n = 360,000). AID 1224865; in the data active = activity change above about 30%, passing the limit was not always enough
Target sequence (P41235 whole entry, looked up): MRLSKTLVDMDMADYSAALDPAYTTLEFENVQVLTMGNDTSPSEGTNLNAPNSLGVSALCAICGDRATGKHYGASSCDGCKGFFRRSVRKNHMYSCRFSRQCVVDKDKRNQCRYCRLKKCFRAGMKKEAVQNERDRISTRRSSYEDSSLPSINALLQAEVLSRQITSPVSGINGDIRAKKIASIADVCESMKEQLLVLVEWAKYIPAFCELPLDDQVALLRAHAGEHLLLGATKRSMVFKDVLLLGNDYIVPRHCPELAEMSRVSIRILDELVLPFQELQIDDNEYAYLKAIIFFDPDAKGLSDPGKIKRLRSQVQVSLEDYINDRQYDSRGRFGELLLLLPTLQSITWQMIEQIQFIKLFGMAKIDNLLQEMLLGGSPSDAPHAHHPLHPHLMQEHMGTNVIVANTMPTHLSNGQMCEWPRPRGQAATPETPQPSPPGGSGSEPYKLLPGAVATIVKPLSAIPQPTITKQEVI
NR1D1 modulator: modulates human Rev-erb alpha binding to DNA; P20393; Rev-erbα–FITC-DNA binding, fluorescence polarization, 90 min; activity, % at 10 µM; actives 0.79% (n = 370,000);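 active = activity above about 14%, limit read from the data; passing the limit was not always enough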;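 note: 0% = DMSO wells with 35 nM protein and 100% = DMSO wells with 750 nM protein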
CSN inh: blocks human CSN-mediated cullin deneddylation. Q92905. Purified CSN, SCF-Nedd8-OG deneddylation, fluorescence polarization. inhibition, % at 12.5 µM. actives 0.38% (n = 360,000). AID 651999;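 active = pattern-corrected inhibition above about 35%, with an unprinted fluorescence ratio check between 0.5 and 1.5, limit read from the data, passing the limit was not always enough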;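 note: 0% = enzyme with substrate and 100% = substrate without enzyme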
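Assay system: purified human Csn5 enzyme expressed in HEK293T cells; measure: % inhibition; also added: SCFSkp2-Nedd8OG substrate at 10 nM final; technique: fluorescence polarization; times: reaction 90 min, room temperature; medium: Tris buffer pH 7.5, NaCl, DTT, Tween-20, trehalose, ovalbumin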
TPT1 inh: inhibitors of Candida albicans tRNA 2'-phosphotransferase TPT1; recombinant caTPT1, FP RNA substrate dephosphorylation; inhibition, % at 5 µM; actives 0.81% (n = 300,000);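 active = inhibition above the mean of all tested compounds plus 3 SD, set per screening campaign, cut at about 24% in these data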;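 note: plate controls were DMSO alone for no effect and ferristatin control at 100 nM for full effect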
TPT1 inh confirm: confirmation of Candida albicans TPT1 inhibitors | shares compounds with TPT1 inh | recombinant caTPT1, fluorescence polarization, RNase T1 coupled | inhibition, % at 5 µM | actives 74% (n = 2,400) | AID 2149;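 active = inhibition above the primary screen limit, the mean inhibition of all tested compounds plus 3 SD, cut at about 25% in these data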
RNase T1 inh: blocks Aspergillus oryzae RNase T1, a TPT1 counter-screen; shares compounds with TPT1 inh; RNase T1 cleavage, fluorescence polarization, 1536-well; inhibition, % at 5 µM; actives 83% (n = 2,400); AID 2153;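 active = inhibition above the solvent-only control well mean plus 3 SD, limit set per screening run, cut at about 23% in these data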;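 note: plate controls were DMSO wells with enzyme for no effect and wells without RNase T1 for full effect; inhibitors block cleavage so intact labeled substrate keeps polarization high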
Target sequence (P00651 whole entry, looked up): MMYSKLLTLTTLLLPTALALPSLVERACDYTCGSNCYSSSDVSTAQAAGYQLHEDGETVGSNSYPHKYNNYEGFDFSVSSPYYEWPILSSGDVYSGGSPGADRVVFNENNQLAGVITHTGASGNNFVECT
Numbers without * were called inactive. Compounds with a hit are over-represented: about 1.7% of the library has one in this group of screens.

Screening COC(=O)[C@@H]1C[C@@H]2CC[C@@H](O)C[C@@H]2N1Cc1ccccc1OS(=O)(=O)c1ccc(C)cc1 returned HNF4A DNA FP 26, NR1D1 modulator 1, CSN inh 9, TPT1 inh 34*, TPT1 inh confirm 37* and RNase T1 inh 48*.
`COC(=O)c1c(SCC(=O)NC2CCCCC2)[nH]c2ccccc2c1=O` gave HNF4A DNA FP 16, NR1D1 modulator 0, CSN inh 21, TPT1 inh 25*, TPT1 inh confirm 19 and RNase T1 inh 30*.
For C[C@]12C=CC(=O)C=C1CCC1C2[C@@H](O)C[C@@]2(C)C1CC[C@]2(O)C(=O)CO (some centres undefined) the results were NR1D1 modulator -5.
For Cc1cc(N2CCN(c3ccccc3)CC2)n2ncnc2n1 the results were HNF4A DNA FP -1, NR1D1 modulator -6, CSN inh 2 and TPT1 inh -3.
Cc1cc(O)c2c(c1)C(=O)c1cc(O)cc(O)c1C2=O was read as HNF4A DNA FP 14, NR1D1 modulator 5, CSN inh 7, TPT1 inh 27*, TPT1 inh confirm 44* and RNase T1 inh 61*.
For CCOc1cc(/C=N\Nc2ccc([N+](=O)[O-])cc2)ccc1OCC(=O)Nc1ccc(C)c(C)c1 the results were HNF4A DNA FP 126, NR1D1 modulator 4, CSN inh 5, TPT1 inh 46*, TPT1 inh confirm 30* and RNase T1 inh 35*.
`CN(C)c1ccc(/C=N/N=C2/NC(=O)/C(=C/c3ccc([N+](=O)[O-])cc3)S2)cc1` gave HNF4A DNA FP 5, NR1D1 modulator 4, CSN inh 1, TPT1 inh 44*, TPT1 inh confirm 49* and RNase T1 inh 63*.
For Cc1cc(NC(=O)Cn2nc(-c3cccs3)ccc2=O)cc(C)c1Br the results were HNF4A DNA FP 0, NR1D1 modulator 6, CSN inh 0 and TPT1 inh -2.
Cc1oc(=O)oc1CN1CCN(c2cc3c(cc2F)c(=O)c(C(=O)O)c2n3C(C)S2)CC1 (centres undefined) was read as NR1D1 modulator 3.
`CCOc1ccc(C2C(C#N)=C(N)Oc3cc(C)n(CCN4CCOCC4)c(=O)c32)cc1OCC` (centres undefined) gave HNF4A DNA FP 2, NR1D1 modulator 5 and CSN inh -2.
Cc1ccc(S(=O)(=O)N2CC[C@@]3(Cc4ccccc4)Cc4ccccc4C[C@@H]23)cc1 was read as NR1D1 modulator 3.
O=C(/C=C/c1ccco1)N1CCC(Cc2ccccc2)CC1 was read as HNF4A DNA FP -11, NR1D1 modulator 0, CSN inh 19, TPT1 inh 131*, TPT1 inh confirm 2 and RNase T1 inh 2.
`NC(=O)N/N=C/c1sc(N2CCCCC2)nc1-c1cccs1` gave HNF4A DNA FP 21, NR1D1 modulator 1, CSN inh 10 and TPT1 inh 1.
CCOC(=O)c1c(NC(=S)Nc2ccccc2)sc2c1CCN(CC)C2 was read as HNF4A DNA FP 44*, NR1D1 modulator 6, CSN inh 31, TPT1 inh 99*, TPT1 inh confirm 86* and RNase T1 inh 95*.
`CCOc1ccc(-n2c(COc3ccccc3)nnc2SCC(=O)Nc2ccc3c(c2)OCCO3)cc1` gave NR1D1 modulator -7.
For C#CCSc1nc2[nH]ncc2c(=O)[nH]1 the results were HNF4A DNA FP 2, NR1D1 modulator 5, CSN inh 5, TPT1 inh 33*, TPT1 inh confirm 4 and RNase T1 inh 5.
Screening C=CCn1c(Cc2cccs2)nnc1SCC(=O)Nc1cccc2ccccc12 returned NR1D1 modulator -4.
For O=C(O)COc1ccccc1C=NNC(=O)Cc1cc(=O)[nH][nH]1 the results were NR1D1 modulator -5.
`CN(C)c1ccc(/C=C(/NC(=O)c2ccccc2)C(=O)N2CCCC2)cc1` gave HNF4A DNA FP 5, NR1D1 modulator 4, CSN inh 38*, TPT1 inh 60*, TPT1 inh confirm 35* and RNase T1 inh 44*.
Screening CCOC(=O)c1[nH]c(C)c(C(=O)Nc2ccc(C)c(Cl)c2)c1C returned HNF4A DNA FP 4, NR1D1 modulator -1, CSN inh 0, TPT1 inh 28*, TPT1 inh confirm 6 and RNase T1 inh 7.
`CCN1/C(=C/C(=O)c2ccco2)Sc2ccccc21` gave HNF4A DNA FP 3, NR1D1 modulator 2, CSN inh 4 and TPT1 inh 3.
Screening CCN(CC)CCN1C(=O)C(=O)/C(=C(/O)c2ccc(OC(C)C)cc2)C1c1ccncc1 (centres undefined) returned HNF4A DNA FP -1, NR1D1 modulator -4, CSN inh 6 and TPT1 inh 4.
Screening CCC1=[N+](CC(=O)c2ccc(C)cc2)CCn2cccc21 returned HNF4A DNA FP -6, NR1D1 modulator -3, CSN inh 6, TPT1 inh 61*, TPT1 inh confirm 9 and RNase T1 inh 11.
N#CC1=C(N)OC2=C(CC/C2=C\c2ccc(F)cc2)C1c1ccc(F)cc1 (centres undefined) was read as TPT1 inh 103*, TPT1 inh confirm 95* and RNase T1 inh 102*.
Screening COC(=O)[C@@]12C[C@@H](CC(=O)N3CCCC3)C(=O)N(Cc3ccco3)C1=CCC(C)(C)C2 returned HNF4A DNA FP 0, NR1D1 modulator -5 and CSN inh 0.
For C=CCN1C(=O)/C(=C2/Sc3ccccc3N2C)SC1=Nc1c(C)n[nH]c1C the results were HNF4A DNA FP 1, CSN inh 0 and TPT1 inh 0.
Cc1ccccc1N(C)C(=O)Cn1nnc(-c2ccccc2F)n1 was read as NR1D1 modulator 6.
For O=C(N/N=C/c1ccc(-c2cccc(C(F)(F)F)c2)o1)c1ccccc1Br the results were HNF4A DNA FP 6, NR1D1 modulator 8, CSN inh 17, TPT1 inh 39*, TPT1 inh confirm 38* and RNase T1 inh 49*.
For COc1ccc(S(=O)(=O)N2CC(O)CC2C(=O)OCc2nc3sc(C)c(C)c3c(=O)[nH]2)cc1 (centres undefined) the results were HNF4A DNA FP 25, NR1D1 modulator 2, CSN inh 25, TPT1 inh 33*, TPT1 inh confirm 47* and RNase T1 inh 65*.
Screening Cc1[nH]c2ccccc2c1C(=O)CSC(=S)N(C)C1CCCCC1 returned HNF4A DNA FP -1, NR1D1 modulator -3, CSN inh 3, TPT1 inh 128*, TPT1 inh confirm 12 and RNase T1 inh 14.
